In ChEMBL document CHEMBL4400543, “Identification and Characterization of AES-135, a Hydroxamic Acid-Based HDAC Inhibitor That Prolongs Survival in an Orthotopic Mouse Model of Pancreatic Cancer” (J Med Chem, 2019):

Experiments:
Histone deacetylase 8 = target: T1, Histone deacetylase 8 (Homo sapiens, UniProt Q9BY41); experiment: Inhibition of recombinant human HDAC8 expressed in SF9 baculoviral system using FAM-labeled acetylated peptide as substrate by EMSA
T1 sequence (Q9BY41 whole entry): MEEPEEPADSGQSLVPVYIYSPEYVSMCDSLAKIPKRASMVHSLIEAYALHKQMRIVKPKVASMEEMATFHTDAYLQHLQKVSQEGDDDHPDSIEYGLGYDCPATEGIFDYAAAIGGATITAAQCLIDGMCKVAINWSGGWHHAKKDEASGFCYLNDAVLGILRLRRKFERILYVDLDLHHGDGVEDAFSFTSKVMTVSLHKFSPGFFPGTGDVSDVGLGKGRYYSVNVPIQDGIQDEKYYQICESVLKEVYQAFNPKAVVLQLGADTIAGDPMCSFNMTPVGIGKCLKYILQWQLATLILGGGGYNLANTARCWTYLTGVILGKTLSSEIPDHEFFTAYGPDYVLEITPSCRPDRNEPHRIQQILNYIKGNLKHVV
Outline: (§1)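 Full-length recombinant human enzyme from an Sf9 baculovirus system, in 100 mM HEPES pH 7.5 with 25 mM KCl, 0.1% BSA, 0.01% Triton X-100 and 1% DMSO. Final enzyme was 0.5 nM for HDAC3, 60 nM for HDAC6 and 5.0 nM for HDAC8. FAM-acetylated peptide was 1 μM. The read-out was product/(substrate+product) by microfluidic mobility shift, with inhibition set against DMSO and no-enzyme controls (quadruplicate). Compounds were tested at 12 threefold-spaced concentrations, and IC50 came from a four-parameter sigmoid fit.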

[1] = target: T2, Protein deacetylase HDAC6 (Homo sapiens, UniProt Q9UBN7); experiment: Inhibition of recombinant human HDAC6 expressed in SF9 baculoviral system using FAM-labeled acetylated peptide as substrate by EMSA; outline: as §1
T2 sequence (Q9UBN7 whole entry): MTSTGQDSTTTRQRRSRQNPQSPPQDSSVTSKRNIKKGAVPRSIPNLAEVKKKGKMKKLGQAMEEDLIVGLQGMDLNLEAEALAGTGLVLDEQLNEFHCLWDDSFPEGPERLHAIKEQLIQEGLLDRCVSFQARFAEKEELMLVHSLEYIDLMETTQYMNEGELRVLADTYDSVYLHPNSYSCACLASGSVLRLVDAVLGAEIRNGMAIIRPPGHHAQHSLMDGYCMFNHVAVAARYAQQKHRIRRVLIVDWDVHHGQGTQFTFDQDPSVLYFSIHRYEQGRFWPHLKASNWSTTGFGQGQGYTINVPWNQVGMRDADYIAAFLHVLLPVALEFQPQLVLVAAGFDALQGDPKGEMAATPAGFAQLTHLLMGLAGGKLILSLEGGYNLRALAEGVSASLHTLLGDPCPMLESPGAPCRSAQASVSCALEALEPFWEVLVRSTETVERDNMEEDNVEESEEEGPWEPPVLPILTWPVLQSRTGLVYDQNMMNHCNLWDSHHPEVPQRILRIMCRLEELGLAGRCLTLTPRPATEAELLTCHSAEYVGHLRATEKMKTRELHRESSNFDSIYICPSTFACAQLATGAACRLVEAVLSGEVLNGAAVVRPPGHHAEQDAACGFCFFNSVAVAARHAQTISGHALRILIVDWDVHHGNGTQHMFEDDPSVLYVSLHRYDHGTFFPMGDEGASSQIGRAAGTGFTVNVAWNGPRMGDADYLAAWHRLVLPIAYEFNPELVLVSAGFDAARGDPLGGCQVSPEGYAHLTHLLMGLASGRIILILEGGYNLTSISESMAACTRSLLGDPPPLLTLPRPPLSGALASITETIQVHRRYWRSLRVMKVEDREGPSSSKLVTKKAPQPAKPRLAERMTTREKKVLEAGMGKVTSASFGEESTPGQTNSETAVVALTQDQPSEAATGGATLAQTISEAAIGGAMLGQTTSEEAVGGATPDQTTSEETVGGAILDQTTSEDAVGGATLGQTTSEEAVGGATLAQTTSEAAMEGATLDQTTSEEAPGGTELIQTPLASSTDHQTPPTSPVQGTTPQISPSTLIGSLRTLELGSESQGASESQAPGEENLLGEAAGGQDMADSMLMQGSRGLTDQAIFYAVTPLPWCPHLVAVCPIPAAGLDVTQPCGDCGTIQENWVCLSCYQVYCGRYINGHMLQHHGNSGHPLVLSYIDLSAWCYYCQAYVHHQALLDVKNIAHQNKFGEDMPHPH

Histone deacetylase 11 = target: T3, Histone deacetylase 11 (Homo sapiens, UniProt Q96DB2); experiment: Inhibition of recombinant human HDAC11 expressed in SF9 baculoviral system using FAM-labeled acetylated peptide as substrate by EMSA
T3 sequence (Q96DB2 whole entry): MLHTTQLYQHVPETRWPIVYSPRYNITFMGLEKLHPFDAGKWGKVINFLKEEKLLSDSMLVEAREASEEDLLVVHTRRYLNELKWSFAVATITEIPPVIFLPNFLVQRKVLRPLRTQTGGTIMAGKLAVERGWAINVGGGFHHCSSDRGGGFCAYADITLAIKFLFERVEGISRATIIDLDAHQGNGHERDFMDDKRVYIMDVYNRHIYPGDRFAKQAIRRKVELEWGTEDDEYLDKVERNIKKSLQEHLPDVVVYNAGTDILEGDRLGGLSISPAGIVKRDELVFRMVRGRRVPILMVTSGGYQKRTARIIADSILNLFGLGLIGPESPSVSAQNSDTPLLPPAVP
Outline: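 Full-length human HDAC11 (Sf9-expressed), 10 nM final, in 100 mM HEPES pH 7.5, 25 mM KCl, 0.1% BSA, 0.01% Triton X-100, 1% DMSO. FAM-acetylated peptide substrate at 100 μM, mobility-shift read-out. Product/(substrate + product) converted to % inhibition. IC50 from a four-parameter fit; dose-response spans 12 threefold dilutions from 30.0 μM.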

Histone deacetylase 3 = Histone deacetylase 3 (Homo sapiens, UniProt O15379); experiment: Inhibition of recombinant human HDAC3 expressed in SF9 baculoviral system using FAM-labeled acetylated peptide as substrate by EMSA; outline: as §1
Histone deacetylase 3, sequence (O15379 whole entry): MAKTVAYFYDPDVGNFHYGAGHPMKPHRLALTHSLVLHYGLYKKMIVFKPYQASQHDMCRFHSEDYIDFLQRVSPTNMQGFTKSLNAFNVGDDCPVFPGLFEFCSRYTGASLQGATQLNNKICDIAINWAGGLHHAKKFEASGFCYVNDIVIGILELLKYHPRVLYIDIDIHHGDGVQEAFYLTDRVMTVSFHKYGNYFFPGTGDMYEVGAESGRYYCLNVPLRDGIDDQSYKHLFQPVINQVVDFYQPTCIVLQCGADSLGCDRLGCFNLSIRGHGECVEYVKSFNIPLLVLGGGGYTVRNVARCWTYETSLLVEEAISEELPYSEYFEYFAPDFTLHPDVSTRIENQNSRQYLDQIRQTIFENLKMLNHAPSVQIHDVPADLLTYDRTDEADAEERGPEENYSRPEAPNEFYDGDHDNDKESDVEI

[2] = Cytotoxicity against mouse KPC monolayer cells assessed as reduction in tumor spheroid intensity after 72 hrs by Alamar Blue assay; type: functional, cell-based
Outline: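 Monolayer proliferation of STR-authenticated, mycoplasma-checked patient-derived PDAC lines and mouse KPC cells. Plated at 2000 cells/well, treated 72 h, read by alamarBlue. At least triplicate, n = 3–5.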

[3] = Intrinsic clearance in ICR/CD1 mouse hepatocytes assessed per million cells at 1 uM up to 120 mins by LC-MS/MS analysis; type: ADME, cell-based, Hepatocyte; conditions: 2 h
[4] = Half life in ICR/CD1 mouse hepatocytes at 1 uM up to 120 mins by LC-MS/MS analysis; type: ADME, cell-based, Hepatocyte; conditions: 2 h

Q: Which results are given for `O=C(NO)c1ccc(N(Cc2ccc(C(F)(F)F)cc2)C(=O)CN(Cc2ccccc2C(F)(F)F)S(=O)(=O)c2ccc(F)cc2)cc1`?
A: IC50 (Histone deacetylase 8): > 1 µM; IC50 [1]: 0.093 µM; IC50 (Histone deacetylase 11): 0.304 µM; IC50 (Histone deacetylase 3): > 1 µM

Q: For `CC(C)(C)c1ccc(CN(C(=O)CN(Cc2ccccc2C(F)(F)F)S(=O)(=O)c2ccc(F)cc2)c2ccc(C(=O)NO)cc2)cc1`, which IC50 (Histone deacetylase 8) is on record?
A: Its IC50 is > 1 µM.

Q: And the IC50 [1]?
A: The IC50 was 0.23 µM.

Q: And the IC50 (Histone deacetylase 11)?
A: The IC50 was 0.253 µM.

Q: What about the IC50 (Histone deacetylase 3) of the same compound?
A: The IC50 was > 1 µM.

Q: Which results are given for `O=C(NO)c1ccc(N(Cc2ccc(C(F)(F)F)cc2)C(=O)CN(Cc2ccccc2C(F)(F)F)S(=O)(=O)c2ccc(F)cc2F)cc1`?
A: IC50 (Histone deacetylase 8): > 1 µM; IC50 [1]: 0.151 µM; IC50 (Histone deacetylase 11): 0.346 µM; IC50 (Histone deacetylase 3): > 1 µM

Q: With `CC(C)(C)c1ccc(CN(C(=O)CN(Cc2ccccc2C(F)(F)F)S(=O)(=O)c2ccc(F)c(F)c2)c2ccc(C(=O)NO)cc2)cc1` as the compound, how does the IC50 (Histone deacetylase 8) read?
A: Its IC50 is > 1 µM.

Q: And the IC50 [1]?
A: Its IC50 is 0.362 µM.

Q: And the IC50 (Histone deacetylase 11)?
A: The IC50 was 0.254 µM.

Q: What about the IC50 (Histone deacetylase 3) of the same compound?
A: Its IC50 is > 1 µM.

Q: With `O=C(NO)c1ccc(N(Cc2ccc(C(F)(F)F)cc2)C(=O)CN(Cc2ccccc2C(F)(F)F)S(=O)(=O)c2ccc(F)c(F)c2)cc1` as the compound, how does the IC50 (Histone deacetylase 8) read?
A: The IC50 was > 1 µM.

Q: And the IC50 [1]?
A: The IC50 was 0.188 µM.

Q: What about the IC50 (Histone deacetylase 11) of the same compound?
A: Its IC50 is 0.396 µM.

Q: And the IC50 (Histone deacetylase 3)?
A: The IC50 was > 1 µM.

Q: Which IC50 [2] does the source give for `Cc1[nH]c2ccccc2c1CCNCc1ccc(/C=C/C(=O)NO)cc1` [PANOBINOSTAT] here?
A: The IC50 was 8.5 µM.

Q: With `O=C(NO)c1ccc(N(Cc2ccc(C(F)(F)F)cc2)C(=O)CN(Cc2c(F)c(F)c(F)c(F)c2F)S(=O)(=O)c2ccc(F)cc2)cc1` as the compound, how does the IC50 (Histone deacetylase 8) read?
A: Its IC50 is > 1 µM.

Q: What about the CLH [3] of the same compound?
A: The CLH was 37.4 µL/min.

Q: What about the IC50 [1] of the same compound?
A: The IC50 was 0.086 µM.

Q: And the IC50 (Histone deacetylase 11)?
A: The IC50 was 0.191 µM.

Q: What about the t1/2 [4] of the same compound?
A: The t1/2 was 37.1 min.

Q: What about the IC50 (Histone deacetylase 3) of the same compound?
A: Its IC50 is > 1 µM.

Q: For `CC(C)(C)c1ccc(CN(C(=O)CN(Cc2ccccc2C(F)(F)F)S(=O)(=O)c2ccc(F)cc2F)c2ccc(C(=O)NO)cc2)cc1`, which IC50 (Histone deacetylase 8) is on record?
A: The IC50 was > 1 µM.

Q: What about the IC50 [1] of the same compound?
A: Its IC50 is 0.289 µM.

Q: What about the IC50 (Histone deacetylase 11) of the same compound?
A: Its IC50 is 0.288 µM.

Q: And the IC50 (Histone deacetylase 3)?
A: Its IC50 is > 1 µM.
